Values after ≈ are worked out from the molar mass of the structure shown. Active and inactive are the calls of the source. The calls are words filed in the database; no cut-off is given here.
Columns and labels:
[1] = Cytotoxicity against human HepG2 cells assessed as cell viability after 24 hrs by neutral red uptake assay; format: cell-based; conditions: read-out: TC50
Outline: (§1)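 NIH3T3 cells grown in DMEM and HepG2 in EMEM, both with 10% FCS, glutamine/penicillin/streptomycin and non-essential amino acids, 37 °C, 5% CO₂. Cells trypsinized at confluence and resuspended. Viability by neutral red uptake after 24 h exposure. Student's t test, p < 0.05.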

[2] = Cytotoxicity against mouse NIH/3T3 cells assessed as cell viability after 24 hrs by neutral red uptake assay; format: cell-based, NIH3T3; conditions: read-out: TC50; outline: as §1
[3] = Chemical stability of the compound at pH 7.4 at 37 degC by NMR analysis; format: physicochemical; conditions: buffer
[4] = Chemical stability of the compound at pH 2 at 37 degC after 1 hr by NMR analysis; format: physicochemical; conditions: buffer, pH 2, 1 h
[5] = test system: Plasmodium falciparum; assay: Antiplasmodial activity against chloroquine-sensitive Plasmodium falciparum D10 infected in human RBCs after 72 hrs by parasite lactate dehydrogenase assay; format: functional, organism-based; conditions: D10, 72 h
Outline: (§2)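 Asynchronous cultures (parasitemia 1−1.5%, 1% final hematocrit) in human type A-positive RBCs, RPMI 1640 with 1% AlbuMax, hypoxanthine, Hepes and glutamine. Exposed to serial dilutions (DMSO <1% final) for 72 h at 37 °C under 1% O₂/5% CO₂/94% N₂. Growth read as pLDH activity at OD₆₅₀ (modified Makler method).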

[6] = test system: Plasmodium falciparum; assay: Antiplasmodial activity against chloroquine-resistant Plasmodium falciparum W2 infected in human RBCs after 72 hrs by parasite lactate dehydrogenase assay; format: functional, organism-based; conditions: W2, 72 h; outline: as §2
[7] = Chemical stability in DMSO/D2O mixture solution at 25 degC by NMR analysis; format: physicochemical
[8] = test system: Plasmodium falciparum; assay: Resistant index, ratio of IC50 for chloroquine-resistant Plasmodium falciparum W2 to IC50 for chloroquine-sensitive Plasmodium falciparum D10; format: functional
[9] = Chemical stability of the compound at pH 2 at 37 degC measured for 24 hrs by NMR analysis; format: physicochemical; conditions: buffer, pH 2, 24 h
[10] = Aqueous solubility of the compound in water at pH 3 after 24 hrs; format: physicochemical
Outline: (§3)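 Prepared from 10 mM DMSO stock as 250 μM in 50 mM acetic acid (pH 3) or 50 mM ammonium acetate (pH 7.4), 2.5% DMSO final, in filter plates. Filtrate diluted 1:2 and run on UPLC/UV/TOF-MS at 254 nm. Solubility from sample UV area versus a 250 μM standard in acetonitrile/buffer.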

[11] = molecular target: T1, Chloroquine resistance transporter (Plasmodium falciparum) (UniProt Q9N623); assay: Inhibition of chloroquine-resistant Plasmodium falciparum Dd2 CRT expressed in Xenopus laevis oocytes assessed as reduction in [3H]-chloroquine uptake at 100 uM after 1.5 to 2 hrs; format: cell-based; conditions: Oocyte
T1 sequence (whole entry): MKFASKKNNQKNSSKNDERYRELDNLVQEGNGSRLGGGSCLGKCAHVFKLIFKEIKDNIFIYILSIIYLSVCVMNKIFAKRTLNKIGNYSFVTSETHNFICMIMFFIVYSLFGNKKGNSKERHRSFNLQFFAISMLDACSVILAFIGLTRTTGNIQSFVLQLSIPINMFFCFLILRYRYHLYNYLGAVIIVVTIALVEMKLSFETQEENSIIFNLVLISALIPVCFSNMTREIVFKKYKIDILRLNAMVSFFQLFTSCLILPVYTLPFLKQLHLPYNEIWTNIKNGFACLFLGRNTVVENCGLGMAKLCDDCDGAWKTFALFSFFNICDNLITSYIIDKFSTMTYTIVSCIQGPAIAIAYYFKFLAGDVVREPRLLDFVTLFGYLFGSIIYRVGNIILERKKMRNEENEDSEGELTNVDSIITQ
Outline: (§4)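 Oocytes injected with Dd2 or D10 PfCRT cRNA (20 ng per oocyte). Compound at 100 μM extracellular. [³H]CQ (0.3 μM) uptake measured 3−5 days post-injection over 1.5−2 h at 27.5 °C, in pH 6.0 medium containing 15 μM unlabeled CQ. 10 oocytes per treatment, five experiments. Compared by ANOVA with Tukey's test.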

[12] = Chemical stability of the compound at pH 7.4 at 37 degC measured for 24 hrs by NMR analysis; format: physicochemical; conditions: buffer, pH 7.4, 24 h
[13] = molecular target: T1, Chloroquine resistance transporter (Plasmodium falciparum); assay: Inhibition of chloroquine-sensitive Plasmodium falciparum D10 CRT expressed in Xenopus laevis oocytes assessed as [3H]-chloroquine uptake at 100 uM after 1.5 to 2 hrs; format: cell-based; conditions: Oocyte; outline: as §4
[14] = Aqueous solubility of the compound in water at pH 7.4 after 24 hrs; format: physicochemical; outline: as §3
[15] = test system: Plasmodium berghei; assay: Antiplasmodium activity against chloroquine-sensitive Plasmodium berghei ANKA infected in BALB/c mouse assessed as decrease in parasitemia administered as po until day 4 measured 24 hrs post last dose by Giemsa staining; format: functional
Outline: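 P. berghei ANKA in female 5-week-old BALB/c mice (19 g), infected ip with 2 × 10⁷ parasitized erythrocytes. Fresh aqueous stocks (100 mg/mL) diluted 1.5-fold to give 6−7 doses from 4.4 to 50 mg/kg, given once daily by oral gavage starting 4 h post-infection through day 4. Parasitemia read from Giemsa tail-blood smears 24 h after last dose. ED50 from four-parameter logistic fit.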

[16] = molecular target: T2, Chloroquine resistance transporter (Plasmodium falciparum, UniProt Q9N623); assay: Inhibition of chloroquine-resistant Plasmodium falciparum Dd2 CRT expressed in Xenopus laevis oocytes assessed as reduction in [3H]-chloroquine uptake after 1.5 to 2 hrs
T2 sequence (Q9N623 whole entry): T1 sequence (whole entry)

[17] = organism: Oryctolagus cuniculus; assay: Inhibition of rabbit kidney Na+/K+ ATPase hydrolytic activity assessed as inorganic phosphate production at 10 uM by malachite green staining-based colorimetric assay
Outline: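 Na⁺,K⁺-ATPase membrane fragments prepared from rabbit kidney outer medulla and used at about 1 μg/mL protein. Buffer: 25 mM MOPS pH 7.0, 100 mM NaCl, 20 mM KCl, 3 mM MgCl₂. Test agent at 10 μM, with ouabain as reference. Pi release measured by malachite green colorimetry.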

[18] = test system: CYP3A4; assay: Metabolic stability in human liver microsomes assessed as compound ramining after 1 hr in presence of human recombinant CYP3A4; format: ADME, Microsome; conditions: in the assay text read “assessed” for “in human liver microsomes assessed”, read-out: Stability
Outline: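 Substrate at 1 μM final (0.25% organic solvent) incubated 1 h at 37 °C with recombinant hCYP3A4 (20 pmol/mL), with or without NADPH regenerating system. Stopped with acetonitrile. Result is % remaining from MS peak area with NADPH relative to without. CV typically within 10%.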

[19] = Intrinsic clearance in rat liver microsomes at 1 uM; format: ADME, Microsome; conditions: read-out: CLH
Outline: (§5)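 Substrate at 1 μM with 0.2 mg/mL mouse or rat liver microsomal protein in 100 mM phosphate, pH 7.4. Reaction started with NADPH regenerating system (1 mM NADPH, 10 mM G6P, 0.4 U/mL G6PDH) and stopped with acetonitrile at intervals over 0−45 min, in duplicate. HPLC-MS depletion fitted monoexponentially; Clint = k × V/P.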

[20] = molecular target: Potassium voltage-gated channel subfamily H member 2 (Rattus norvegicus); assay: Inhibition of rat ERG after 2 to 3 days by patch clamp assay
[21] = Intrinsic clearance in mouse liver microsomes at 1 uM; format: ADME, Microsome; conditions: read-out: CLH; outline: as §5
[22] = Chemical stability of the compound at pH 7.4; format: physicochemical; conditions: buffer
[23] = test system: Plasmodium berghei; assay: Antiplasmodium activity against chloroquine-sensitive Plasmodium berghei ANKA infected in BALB/c mouse assessed as decrease in parasitemia at 50 mg/kg, ip administered until day 4 measured 24 hrs post last dose by Giemsa staining; format: functional, organism-based; design: dose 50 mg/kg
Outline: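 Peters 4-day test, P. berghei ANKA, female 5-week-old BALB/c mice infected ip with 2 × 10⁷ parasitized erythrocytes. Single group of six mice given 50 mg/kg ip daily, starting 4 h post-infection through day 4. Parasitemia counted on Giemsa tail-blood smears 24 h after final treatment.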

SMILES: CCN(CC)CCCC(C)Nc1ccnc2cc(Cl)ccc12 (configuration not stated) [CHLOROQUINE]
- CC50 at 24 h [1]: 31000 nM
- CC50 at 24 h [2]: > 80000 nM

SMILES: CCCN1COc2cc(Nc3ccnc4cc(Cl)ccc34)ccc2C1
- Stability [3]: Stable
- Stability [4]: Unstable
- IC50 [5]: 21 nM
- IC50 [6]: 40 nM
- Stability [7]: Stable
- Ratio IC50 [8]: 2

SMILES: Clc1ccc2c(Nc3ccc4c(c3)NCN(Cc3ccccc3)C4)ccnc2c1
- Stability [9]: Stable
- solubility at 24 h [10]: 122 µM (≈ 48.9 µg/mL)
- inhibition [11]: Active
- CC50 at 24 h [1]: 25000 nM
- IC50 [5]: 53 nM
- Stability [12]: Stable
- inhibition [13]: inactive
- IC50 [6]: 67 nM
- solubility ([14]; buffer, pH 7.4, 24 h, BLD = below limit of detection): BLD
- ED50 [15]: 15.7 mg/kg
- IC50 [16]: 228000 nM
- inhibition [17]: 35%
- CC50 at 24 h [2]: 40000 nM
- remaining at 1 h [18]: 18%

SMILES: CC(C)(C)NC(=O)[C@@H]1C[C@@H]2CCCC[C@@H]2CN1C[C@@H](O)[C@H](Cc1ccccc1)NC(=O)[C@H](CC(N)=O)NC(=O)c1ccc2ccccc2n1
- IC50 [16]: 13000 nM

SMILES: O=C1c2ccc(Nc3ccnc4cc(Cl)ccc34)cc2NCN1Cc1ccccc1
- IC50 [5]: > 1000 nM
- IC50 [6]: > 1000 nM

SMILES: CCn1cnc2cc(Nc3ccnc4cc(Cl)ccc34)ccc2c1=O
- IC50 [5]: > 1000 nM
- IC50 [6]: > 1000 nM

SMILES: C[C@@H]1O[C@@H](O[C@H]2C[C@@H](O)[C@]3(CO)[C@H]4[C@H](O)C[C@]5(C)[C@@H](C6=CC(=O)OC6)CC[C@]5(O)[C@@H]4CC[C@]3(O)C2)[C@H](O)[C@H](O)[C@H]1O
- inhibition [17]: Active

SMILES: CCN1CNc2cc(Nc3ccnc4cc(Cl)ccc34)ccc2C1
- Stability [9]: Stable
- IC50 [5]: 11 nM
- Stability [12]: Stable
- IC50 [6]: 60 nM
- Ratio IC50 [8]: 5.4

SMILES: CCCN1CNc2cc(Nc3ccnc4cc(Cl)ccc34)ccc2C1
- Stability [9]: Stable
- solubility at 24 h [10]: 231 µM (≈ 81.5 µg/mL)
- microsomal CLint at 1 µM [19]: 121 µL/min/mg
- inhibition [11]: Active
- CC50 at 24 h [1]: 5700 nM
- IC50 [20]: 22 nM
- inhibition (INH) ([20]; rat): Dose-dependent effect
- IC50 [5]: 21 nM
- Stability [12]: Stable
- inhibition [13]: inactive
- IC50 [6]: 53 nM
- microsomal CLint at 1 µM [21]: 219 µL/min/mg
- solubility at 24 h ([14]; water, pH 7.4): 53 µM (≈ 18.7 µg/mL)
- ED50 [15]: 8.74 mg/kg
- Stability [22]: 100%
- Ratio IC50 [8]: 2.5
- inhibition [17]: 35%
- CC50 at 24 h [2]: 17000 nM
- remaining at 1 h [18]: 43%

SMILES: Clc1ccc2c(Nc3ccc4c(c3)OCN(Cc3ccccc3)C4)ccnc2c1
- Stability [3]: Stable
- CC50 at 24 h [1]: 15000 nM
- Stability [4]: Unstable
- IC50 [5]: 38 nM
- IC50 [6]: 31 nM
- Stability [7]: Stable
- Ratio IC50 [8]: 0.8
- CC50 at 24 h [2]: 40000 nM

SMILES: CCN(CC)Cc1ccc(Nc2ccnc3cc(Cl)ccc23)cc1O [ISOQUINE]
- IC50 [5]: 27 nM
- IC50 [6]: 31 nM
- Ratio IC50 [8]: 1.1

SMILES: O=c1c2ccc(Nc3ccnc4cc(Cl)ccc34)cc2ncn1Cc1ccccc1
- IC50 [5]: > 1000 nM
- IC50 [6]: > 1000 nM

SMILES: CCN(CC)Cc1cc(Nc2ccnc3cc(Cl)ccc23)ccc1O.Cl
- IC50 [5]: 25 nM
- IC50 [6]: 19 nM
- Ratio IC50 [8]: 0.7

SMILES: O=c1c2ccc(Nc3ccnc4cc(Cl)ccc34)cc2ncn1Cc1ccc(CN2CCCC2)cc1
- IC50 [5]: 31 nM
- IC50 [6]: 83 nM
- Ratio IC50 [8]: 2.7

SMILES: CCN1COc2cc(Nc3ccnc4cc(Cl)ccc34)ccc2C1
- Stability [3]: Stable
- CC50 at 24 h [1]: 6000 nM
- Stability [4]: Unstable
- IC50 [5]: 23 nM
- Activity [23]: Active
- IC50 [6]: 72 nM
- Stability [7]: Stable
- Ratio IC50 [8]: 3.1
- CC50 at 24 h [2]: 29000 nM

SMILES: CCCn1cnc2cc(Nc3ccnc4cc(Cl)ccc34)ccc2c1=O
- IC50 [5]: > 1000 nM
- IC50 [6]: > 1000 nM

— ChEMBL document CHEMBL2176916, “Mimicking the intramolecular hydrogen bond: synthesis, biological evaluation, and molecular modeling of benzoxazines and quinazolines as potential antimalarial agents” (J Med Chem, 2012)
